Test results from ChEMBL document CHEMBL4376878, “Potent Thiophene Antagonists of Human Complement C3a Receptor with Anti-Inflammatory Activity” (J Med Chem, 2020).
Calls of active or inactive are those of the source. No cut-off for these calls is given here. Residues, ends and D or L forms follow the SMILES beside them.

What was measured:
[1] = Stability of the compound in rat plasma at 1 mM measured after 10 mins by LC-MS analysis; format: ADME, cell-free; details: 1000 µM
[2] = molecular target: T1, C3a anaphylatoxin chemotactic receptor (Homo sapiens) (UniProt Q16581); experiment: Potency index, ratio of SB290157 IC50 to test compound IC50 for antagonist activity at C3a receptor in human MDM cells; format: cell-based
T1 sequence (whole entry): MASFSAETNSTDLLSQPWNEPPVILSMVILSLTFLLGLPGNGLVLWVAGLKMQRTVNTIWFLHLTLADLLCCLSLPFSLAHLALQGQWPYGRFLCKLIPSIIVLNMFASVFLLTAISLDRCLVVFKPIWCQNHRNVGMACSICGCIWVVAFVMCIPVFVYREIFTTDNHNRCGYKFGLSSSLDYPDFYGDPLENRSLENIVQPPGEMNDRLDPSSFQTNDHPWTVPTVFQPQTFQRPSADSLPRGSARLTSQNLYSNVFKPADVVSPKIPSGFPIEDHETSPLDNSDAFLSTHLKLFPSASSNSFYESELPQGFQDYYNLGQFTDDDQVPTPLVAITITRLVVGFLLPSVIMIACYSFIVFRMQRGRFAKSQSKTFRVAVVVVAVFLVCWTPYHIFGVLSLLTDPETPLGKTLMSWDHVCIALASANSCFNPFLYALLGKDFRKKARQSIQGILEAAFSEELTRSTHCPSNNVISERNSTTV

[3] = Elimination half-life in Wistar rat at 0.5 mg/kg, iv by LC-MS/MS analysis; format: ADME, organism-based; details: in vivo, read-out: beta t1/2
How it was run: (§1)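 Male Wistar rats with jugular vein catheter, fasted overnight; dosed p.o. by gavage in olive oil or i.v. via catheter in 50% DMSO. Blood drawn from conscious unrestrained rats 5 min before dosing, then 5, 15, 30 min and 1–8 h after. Volume replaced with heparinized saline. Rats fed after 4 h sample. n = 3 per route.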

[4] = Volume of distribution in Wistar rat at 0.5 mg/kg, iv by LC-MS/MS analysis; format: ADME, organism-based; details: in vivo; how it was run: as §1
Rattus norvegicus [5] = experiment: Antiinflammatory activity in Wistar rat model of BR103-induced paw edema assessed as reduction in hind paw swelling at 30 mg/kg, po administered via gavage pretreated for 4 hrs followed by BR103 challenge and measured after 30 mins by digital caliper method relative to control; format: functional; design: scale not given: the % may be the effect or the level left
How it was run: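 For duration of action, antagonist was given at 30 mg/kg by oral gavage in olive oil at 1, 2, 4, 6, 8 or 12 h before intraplantar BR103 (350 μg/paw) in male Wistar rats. Controls received olive oil 2 h before challenge. Paw thickness and width were measured with calipers at 0 and 0.5 h; n = 3 per group.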

Rattus norvegicus [6] = experiment: Antiinflammatory activity in Wistar rat model of BR103-induced paw edema assessed as reduction in hind paw swelling at 10 mg/kg, po administered via gavage pretreated for 2 hrs followed by BR103 challenge and measured after 30 mins by digital caliper method relative to control; format: functional; design: scale not given: the % may be the effect or the level left
How it was run: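 Male Wistar rats were given antagonist at 10 mg/kg by oral gavage in olive oil 2 h before intraplantar BR103 (350 μg in 100 μL of 5% DMSO). Sham paws received vehicle; sham and control rats received olive oil only. Paw thickness and width were measured with digital calipers at 0, 0.5, 1 and 2 h after agonist; n = 3 per group.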

[7] = Stability of the compound in rat plasma at 1 mM measured after 4 hrs by LC-MS analysis; format: ADME, cell-free
How it was run: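 Compound added to rat plasma from 1 mM DMSO stock (stock concentration) and incubated at 37 °C. Samples taken at 0, 5, 15, 30, 60, 120 and 240 min, quenched in MeCN/H₂O 9:1, centrifuged and analyzed by LC-MS. Plasma activity checked with SLIGRL-NH₂.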

[8] = Tmax in Wistar rat at 10 mg/kg, po by LC-MS/MS analysis; format: ADME, organism-based; details: in vivo; how it was run: as §1
[9] = Cmax in Wistar rat at 10 mg/kg, po by LC-MS/MS analysis; format: ADME, organism-based; design: dose 10 mg/kg, route oral; details: in vivo; how it was run: as §1
[10] = molecular target: T2, C3a anaphylatoxin chemotactic receptor (Homo sapiens, UniProt Q16581); experiment: Agonist activity at C3a receptor in human MDM cells assessed as induction of intracellular calcium release measured at 1 sec interval for => 200 secs by Fluo-3 AM dye-based FLIPR assay; format: cell-based
T2 sequence (Q16581 whole entry): T1 sequence (whole entry)
How it was run: (§2)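 HMDMs were differentiated from CD14⁺ monocytes with M-CSF (100 ng/mL) for 7 days and seeded overnight at 5 × 10⁴ cells/well. Cells were loaded with 4 μM Fluo-3 AM for 1 h at 37 °C, then placed in HBSS with 2.5 mM probenecid and 20 mM HEPES, pH 7.4. Agonist was added on FLIPR and read at ex 495/em 520 nm. EC50 is relative to the maximum from 1 μM C3a; n ≥ 3.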

[11] = molecular target: T2, C3a anaphylatoxin chemotactic receptor; experiment: (§3) Antagonist activity at C3a receptor in human MDM cells assessed as inhibition of C3a-induced intracellular calcium release preincubated for 30 mins followed by C3a addition and measured at 1 sec interval for => 200 secs by Fluo-3 AM dye-based FLIPR assay; format: functional, cell-based
How it was run: (§4)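 Macrophages were derived from CD14⁺ monocytes (M-CSF, 7 days) and dye-loaded with 4 μM Fluo-3 AM for 1 h at 37 °C in HBSS/probenecid/HEPES, pH 7.4. Antagonist was preincubated for 30 min at 37 °C before addition of synthetic full-length human C3a (100 nM). FLIPR fluorescence was read at ex 495/em 520 nm. Percent response was plotted against log concentration; n ≥ 3.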

[12] = molecular target: T3, C5a anaphylatoxin chemotactic receptor 1 (Homo sapiens) (UniProt P21730); experiment: Antagonist activity at C5a receptor in human MDM cells assessed as inhibition of C5a-induced intracellular calcium release preincubated for 30 mins followed by C5a addition and measured at 1 sec interval for => 200 secs by Fluo-3 AM dye-based FLIPR assay; format: functional, cell-based
T3 sequence (whole entry): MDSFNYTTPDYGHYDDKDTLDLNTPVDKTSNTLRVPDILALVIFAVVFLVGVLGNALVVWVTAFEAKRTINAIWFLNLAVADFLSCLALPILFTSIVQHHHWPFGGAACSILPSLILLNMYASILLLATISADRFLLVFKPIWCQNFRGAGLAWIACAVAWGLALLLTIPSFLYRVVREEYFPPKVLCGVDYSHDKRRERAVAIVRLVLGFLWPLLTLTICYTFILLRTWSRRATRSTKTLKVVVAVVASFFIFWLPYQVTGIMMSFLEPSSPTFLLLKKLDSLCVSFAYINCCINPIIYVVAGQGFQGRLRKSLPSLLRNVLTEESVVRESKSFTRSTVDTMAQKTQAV
How it was run: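 HMDMs from CD14+ monocytes after 7 days in M-CSF; 5 × 10⁴ cells/well seeded overnight. Cells loaded 1 h at 37 °C with 4 μM Fluo-3 AM, then washed into HBSS with 2.5 mM probenecid and 20 mM HEPES, pH 7.4. Antagonist preincubated 30 min at 37 °C before C5a. Fluorescence (ex 495/em 520 nm) read every 1 s for ≥200 s.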

[13] = AUC (0 to 8 hrs) in Wistar rat at 0.5 mg/kg, iv by LC-MS/MS analysis; format: ADME, organism-based; design: time < 8 hr, dose 0.5 mg/kg, route intravenous; details: in vivo; how it was run: as §1
[14] = Stability of the compound in rat liver microsomes assessed as compound degradation at 1 uM preincubated for 5 mins followed by NADPH addition and measured after 1 hr by LC-MS/MS analysis; format: ADME, Microsome; details: read-out: Drug degradation
How it was run: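 Compound at 1 μM in 100 mM phosphate buffer pH 7.4 with 0.1% DMSO was mixed with rat liver microsomes and preincubated 5 min at 37 °C before NADPH was added. Samples taken at 0, 5, 15, 30 and 60 min, quenched in MeCN/H₂O 9:1 and analyzed by LC-MS/MS. Microsome activity checked with SLIGRL-NH₂; n = 3.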

[15] = molecular target: T2, C3a anaphylatoxin chemotactic receptor; experiment: Partial agonist activity at C3a receptor in human MDM cells assessed as induction of intracellular calcium release at higher concentration measured at 1 sec interval for => 200 secs by Fluo-3 AM dye-based FLIPR assay relative to control; format: cell-based; how it was run: as §2
[16] = AUC (0 to 8 hrs) in Wistar rat at 10 mg/kg, po by LC-MS/MS analysis; format: ADME, organism-based; design: dose 10 mg/kg, time < 8 hr, route oral; details: in vivo; how it was run: as §1
[17] = molecular target: T1, C3a anaphylatoxin chemotactic receptor (Homo sapiens); experiment: Displacement of Eu-DTPA-C3a from Galpha16-coupled C3a receptor (unknown origin) expressed in HEK293 cells measured after 60 mins by time-resolved fluorescence assay; format: cell-based
[18] = molecular target: T1, C3a anaphylatoxin chemotactic receptor (Homo sapiens); experiment: Potency index, ratio of SB290157 IC50 to test compound IC50 for antagonist activity at C3a receptor in human LAD2 cells assessed as inhibition of C3a-induced beta-hexosaminidase release; format: cell-based
[19] = molecular target: T1, C3a anaphylatoxin chemotactic receptor (Homo sapiens); experiment: (§5) Antagonist at C3a receptor in human LAD2 cells assessed as inhibition of C3a-induced beta-hexosaminidase release preincubated for 30 mins followed by C3a addition; format: cell-based
How it was run: (§6)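 LAD2 mast cells grown with SCF, 1 × 10⁴ cells/well seeded overnight and presensitized overnight with IgE (100 ng/mL). Compounds preincubated 30 min at 37 °C in 0.1 M HEPES pH 7.4, then C3a added and β-hexosaminidase release measured. IC50 is concentration inhibiting 50% of release induced by 100 nM C3a; n ≥ 3.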

[20] = molecular target: T2, C3a anaphylatoxin chemotactic receptor; experiment: as §5; format: cell-based; how it was run: as §6
[21] = Clearance in Wistar rat at 0.5 mg/kg, iv by LC-MS/MS analysis; format: ADME, organism-based; details: in vivo; how it was run: as §1
Rattus norvegicus [22] = experiment: Antiinflammatory activity in Wistar rat model of BR103-induced paw edema assessed as reduction in hind paw swelling at <30 mg/kg, po administered via gavage pretreated for 2 hrs followed by BR103 challenge and measured after 0.5 to 2 hrs by digital caliper method; format: functional, organism-based
[23] = molecular target: T1, C3a anaphylatoxin chemotactic receptor (Homo sapiens); experiment: as §3; format: functional, cell-based; how it was run: as §4
[24] = Volume of distribution in Wistar rat at 1 mg/kg, iv by LC-MS/MS analysis; format: ADME, organism-based; details: in vivo; how it was run: as §1
[25] = AUC (0 to 8 hrs) in Wistar rat at 1 mg/kg, iv by LC-MS/MS analysis; format: ADME, organism-based; design: time < 8 hr, dose 1 mg/kg, route intravenous; details: in vivo; how it was run: as §1
[26] = Elimination half-life in Wistar rat at 1 mg/kg, iv by LC-MS/MS analysis; format: ADME, organism-based; details: in vivo, read-out: beta t1/2; how it was run: as §1
[27] = Clearance in Wistar rat at 1 mg/kg, iv by LC-MS/MS analysis; format: ADME, organism-based; details: in vivo; how it was run: as §1

Row | Compound | Ratio IC50 [2] | Activity (Rattus norvegicus [6]) [%] | Stability [7] | Tmax [8] [h] | Cmax [9] [ng/mL] | EC50 ([10]; read-out: EC50) [nM] | EC50 ([10]; read-out: pEC50 (converted)) [nM] | IC50 ([11]; read-out: IC50) [nM] | inhibition [12] | metabolised at 1 h, 1 µM [14] [%] | AUC(0-t) at 8 h [16] [ng·h/mL] | Ratio IC50 [18] | inhibition [19] | IC50 [20] [nM] | also measured
1 | CC(C)C[C@H](NC(=O)OC(C)(C)C)C(=O)N[C@@H](C)C(=O)N[C@@H](CCCNC(=N)N)C(=O)O (HELM PEPTIDE1{[CC(C)(C)OC(=O)[*:2]].L.A.R}$$$$V2.0) |  |  |  |  |  |  |  |  |  |  |  |  |  |  | Stability [1]: Unstable
2 | N=C(N)NCCC[C@H](NC(=O)c1ccc(C(c2ccccc2)c2ccccc2)s1)C(=O)O | 15 | 20 | Stable | 3.5 | 91 | > 100000 | > 100000 | 85 | inactive | 60 | 436 | 100 | Dose-dependent effect | 4 | half-life [3]: 0.533 h; Vd [4]: 0.4 L; Activity (Rattus norvegicus [5]): <=60%; AUC(0-t) at 8 h [13]: 811 ng·h/mL; Activity [15]: 30 to 80%; inhibition [17]: Dose-dependent effect; clearance [21]: 10.3 mL/min/kg
3 | N=C(N)NCCC[C@H](NC(=O)COCC(c1ccccc1)c1ccccc1)C(=O)O |  |  |  |  |  | > 100000 | > 100000 | 1300 to 3800 |  |  |  |  | Dose-dependent effect | 540 | Activity (Rattus norvegicus [22]): inactive; IC50 ([11]; read-out: pIC50 (converted)): 3980 nM
4 | Cc1cc(C(c2ccccc2)c2ccccc2)sc1C(=O)N[C@@H](CCCNC(=N)N)C(=O)O | 100 | 49 | Stable | 4 | 23 | > 100000 | > 100000 | 7 | inactive | 40 | 90 | 100 | Dose-dependent effect | 2 | inhibition [23]: Dose-dependent effect; Vd [24]: 0.7 L; AUC(0-t) at 8 h [25]: 779 ng·h/mL; half-life [26]: 0.75 h; clearance [27]: 18 mL/min/kg
